Compound activity (PubChem BioAssay)
In the library only some 1.2% were active in any assay of this set; here they are far more common.
HKDC1 inh – HKDC1 (human) hexokinase inhibition; recombinant HKDC1, G6PDH/diaphorase resazurin coupled fluorescence; hit rate 0.16% among 340,000; AID 493160; Q2TB90; inhibition, % at 20 µM;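 active = inhibition above about 35% when tested at 20 µM, limit read from the data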;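 note: plate controls were DMSO wells with enzyme for no effect and DMSO wells lacking enzyme for full effect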
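Test system: recombinant HKDC1 (HK5) hexokinase enzyme, produced in-house / Doses: 20 µM test compound, 1% DMSO / Timing: 90 min, room temperature / Detection: G6PDH/diaphorase-coupled fluorescence, 1 mM NADP, 100 µM resazurin, 525/613 nm / Control set: DMSO wells with and without enzyme mix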
PfG6PD inh – PfG6PD (Plasmodium falciparum) enzyme inhibition; PfGluPho enzyme, NADPH resazurin-diaphorase fluorescence; hit rate 0.78% among 350,000; inhibition, % at 20 µM; AID 504690;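 active = inhibition reaching at least a set limit at 20 µM in the primary screen, cut at about 59% in these data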;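 note: 0% = DMSO wells with substrate and 100% = DMSO wells lacking glucose-6-phosphate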
G6PDH CS – inhibits Leuconostoc G6PDH, flagging false hits in G6PDH-based assays; Purified L. mesenteroides G6PDH, diaphorase/resazurin coupled fluorescence, 45 min; inhibition, % at 5 µM; hit rate 0.12% among 200,000; in the data active = inhibition above about 50%
Diaph inh CS – diaphorase inhibition or chemical oxidation counter-screen. diaphorase resazurin-to-resorufin fluorescence, NADH, 16 min; bacterial (C. kluyveri) enzyme, not human. hit rate 0.69% among 190,000. AID 1217. inhibition, % at 20 µM;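 active = primary screen inhibition at 20 µM above a set limit, cut at about 50% in these data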;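 note: plate controls were DMSO with full reaction for no effect and wells lacking NADH for full effect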
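Test system: bacterial diaphorase enzyme (C. kluyveri); Quantity: 0.14 U/mL diaphorase, enzyme working solution; Times: reaction incubation of 16 min at room temperature; Measured by: fluorescence of resorufin formed from resazurin, Ex 544/Em 590 nm; Benchmarks: positive control minus NADH, DMSO neutral control.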
PfG6PD confirm – confirmation of Plasmodium falciparum G6PD inhibitors; recombinant PfGluPho, NADPH-diaphorase-resazurin fluorescence; AID 504753; inhibition, % at 20 µM; shares compounds with PfG6PD inh; hit rate 34% among 2,400;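 active = inhibition of at least 50% at 20 µM in any single replicate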;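 note: 0% = DMSO with substrate and 100% = DMSO lacking glucose-6-phosphate substrate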
Diaph ctr 10uM – diaphorase inhibition or oxidation at 10 uM NADPH; shares compounds with PfG6PD inh; hit rate 39% among 820; inhibition, % at 20 µM; diaphorase-coupled resazurin reduction, fluorescence, NADPH 10 uM; AID 504862;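 active = average inhibition reaching 50% or more with the compound at 20 µM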;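 note: resorufin red fluorescence formed as diaphorase reduces resazurin using NADPH; 0% = DMSO with enzyme and 100% = DMSO without enzyme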
Diaphorase 30uM – counter-screen for P. falciparum G6PD inhibitors: diaphorase inhibitors, oxidizers | shares compounds with PfG6PD inh | Diaphorase/resazurin coupled assay, resorufin fluorescence, 30 uM NADPH | inhibition, % at 20 µM | hit rate 29% among 820;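 active = inhibition averaging 50% or more, tested at 20 µM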;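 note: 0% = DMSO with enzyme and 100% = DMSO wells lacking diaphorase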
Starred values were filed as active, the others as inactive; x = no result shown; ! = repeats disagree.

SMILES	HKDC1 inh	PfG6PD inh	G6PDH CS	Diaph inh CS	PfG6PD confirm	others
Cc1nc2cc(NC(=O)c3ccc(Br)s3)ccc2s1	-7	67*	x	x	30
Cc1c(C(=O)Nc2ccc3c(c2)OCO3)oc2ccccc12	0	61*	x	x	-3
O=C(Nc1ccc(F)cc1F)Nc1sccc1-c1nc2ccccc2s1	-1	81*	x	x	0
Cc1nc2ccc(Cl)cc2n1C	x	-10	x	x	x
CCOc1ccc(NC(=O)CC2S/C(=N/N=C3CCCCCC3)NC2=O)cc1 (centres undefined)	-4	-21	x	x	x
O=[N+]([O-])c1ccc(Cl)c2c1C1C=CCC1C(c1ccccn1)N2 (centres undefined)	9	43	6	41	x
Cc1ccccc1CCNC(=O)C1CC(O)CN1C(=O)Nc1ccccc1 (centres undefined)	-4	-9	x	x	x
CCOC(=O)C[C@H]1c2ccc(C(F)(F)F)cc2S(=O)(=O)N1C(C)C	-2	9	x	x	x
O=C(COC(=O)C(O)c1ccccc1)NC12CC3CC(CC(C3)C1)C2 (centres undefined)	-7	-18	-2	15	x
O=C(O)c1ccc(-n2cc(-c3cc4ccccc4oc3=O)[nH]c2=S)cc1	-7	61*	2	23	25
Cc1c(N=C2C=C(Br)C(=O)C(Br)=C2)c(=O)n(-c2ccccc2)n1C	21	98*	7	69*	103*	Diaph ctr 10uM=38;Diaphorase 30uM=11
Cc1cc(Nc2ccc(Cl)cc2)nc(NCc2ccccc2)n1	-6	60*	-8	9	-27
CCOc1ccccc1NC(=O)CCS(=O)(=O)c1cccs1	-3	-5	x	x	x
O=C(CSc1n[nH]c(=O)[nH]c1=O)Nc1ccc(Br)cc1Br	1	-8	x	x	x
NC(=S)NN=Cc1cc(-c2cccc(N)c2)ccn1	x	69*	x	x	36
CCCCNC(=O)C1(N2C(=O)c3ccccc3C2=O)CCCC1	-4	-4	x	x	x
CCCOc1cc(NCc2ccccc2)c2ncn(C(C)C)c2c1	14	77*	x	x	33
COC(=O)c1c[nH]c(=S)n1Cc1ccccc1	-5	38	x	x	x
Cc1cc(C)c(C#N)c(=N)o1	-15	66*	18	12	47
Cc1nc(N2CCC(C)CC2)c2c(C)c(C(=O)Nc3cccc(C(F)(F)F)c3)sc2n1	0	8	4	14	x
O=C(O)C1(Nc2ccc(Br)cc2)CCCC1	-2	-14	x	x	x
CC1(NC(=S)Nc2ccc3ccccc3c2)CCS(=O)(=O)C1 (centres undefined)	4	7	x	x	x
Cc1onc(-c2ccccc2)c1C(=O)Nc1nnc(COc2ccc(Cl)cc2)s1	-21	78*	-17	27	49
COc1ccc(-c2nc3ccc([N+](=O)[O-])cc3[nH]2)cc1	-4	110*	15	12	46
Cc1sc2nc[nH]c(=O)c2c1-c1ccc(F)cc1	-5	-8	x	x	x
SMILES	HKDC1 inh	PfG6PD inh	G6PDH CS	Diaph inh CS	PfG6PD confirm	others
Fc1ccc(COc2ccccc2C(=S)N2CCCC2)cc1	-10	70*	3	2	39
O=C(NCCO)Nc1ccc2nsnc2c1	-6	2	2	15	x
O=C(CN1CCN(c2ccc(O)cc2)CC1)Nc1cc(S(=O)(=O)N2CCCC2)ccc1Cl	12	67*	6	23	30
O=[N+]([O-])c1ccc2nc(/C=C/c3ccc(Cl)cc3)[nH]c2c1	-3	62*	-7	15	18
CCOc1cccc(CNc2ccc(O)cc2)c1OCc1ccccc1Cl	14	56	5	43	x
CCOC(=O)c1c(NC(=O)C(Sc2ccccc2)c2ccccc2)sc(C(N)=O)c1C (centres undefined)	0	61*	10	36	2
CCOC(=O)N=Nc1c2ccccc2c2nc3no[nH]c3nc12	33	69*	55*	20	61*	Diaph ctr 10uM=51*;Diaphorase 30uM=51*
Cc1cc(C)c(S(=O)(=O)Nc2ccc3c4c(cccc24)CC3)c(C)c1	4	91*	9	12	30
CCN(CC)c1ccc(NC(=O)c2ccc(S(=O)(=O)N3CCOCC3)cc2)cc1	-1	20	x	x	x
COCCNC(=O)c1ccc(N2CC3CC(C2)c2cccc(=O)n2C3)c(NC(=O)c2ccc(C(C)(C)C)cc2)c1 (centres undefined)	x	16	x	x	x
O=c1c2ccccc2sn1-c1ccc(S(=O)(=O)N2CCCC2)cc1	2	111*	5	-10	105*	Diaph ctr 10uM=-9;Diaphorase 30uM=-5
Cn1cc(S(=O)(=O)CC(=O)N2CCc3ccccc32)c2ccccc21	1	74*	13	26	53*	Diaph ctr 10uM=49;Diaphorase 30uM=46
COc1ccccc1C=NN=C(NN=Cc1ccccc1OC)NN=Cc1ccccc1OC	-21	77*	x	x	29
COc1ccc(C(=O)Nc2sc(C)c(-c3ccccc3)c2C#N)cc1OC	1	67*	0	16	-10
Cc1nn(CSc2c(F)c(F)c(F)c(F)c2F)c(C)c1[N+](=O)[O-]	-6	1	x	x	x
Nc1c2c(nc3sc4c(c13)CCCCC4)CCCCC2	19	20	-2	7	x
COc1cc(OC)c(C2CC(=O)N3CN(c4ccc(C)cc4)CSC3=C2C#N)cc1OC (centres undefined)	16	89*	44	46	40
Cc1cc(OC(=O)c2cc(C(F)(F)F)cc(C(F)(F)F)c2)c([N+](=O)[O-])c(=O)[nH]1	2	9	x	x	x
Cc1ccc(C)c2c1cc(C)c1nnc(SCC(=O)c3cccs3)n12	3	60*	-7	11	36
Oc1ccc2c(ccc3[nH]cnc32)c1	1	4	x	x	x
Clc1ccc(N=c2ssnc2Cl)cc1	-37	-9	3	2	x
Cc1ccc(NC(=O)CSCC(=O)N(CCC(C)C)c2c(N)n(Cc3ccccc3)c(=O)[nH]c2=O)cc1	4	-8	x	x	x
Oc1ccc(N2CCN(Cc3cc4c(cc3Br)OCCO4)CC2)cc1	5	74*	x	x	6
Cc1ccc(/C=N/NC(=O)c2c(-c3ccccc3)noc2C)o1	4	36	9	13	x
Cn1c2nc(=O)n(-c3ccccc3)c(=O)c-2nc2c1CCCC2	x	81*	x	x	49
COc1ccc(N/C=C2\CCc3ccccc3C2=O)cc1	33	91*	62*	90*	46
Cc1nc2c(o1)C(=O)c1ccccc1C2=Nc1ccccc1	10	104*	x	x	50*	Diaph ctr 10uM=53*;Diaphorase 30uM=48
O=c1oc2ccccc2cc1-c1nc2ccccc2o1	-3	-5	-4	5	x
